Data taken from ChEMBL document CHEMBL3797175, “Discovery of 6-(difluoro(6-(4-fluorophenyl)-[1,2,4]triazolo[4,3-b][1,2,4]triazin-3-yl)methyl)quinoline as a highly potent and selective c-Met inhibitor” (Eur J Med Chem, 2016).
Calls of active or inactive are those of the source. The rule behind the calls is not given here.

Key:
[1] = Antitumor activity against human EBC1 cells xenografted in athymic nude mouse assessed as tumor growth inhibition at 25 mg/kg, po bid for 21 days measured twice a week during compound dosing relative to control; format: functional; details: EBC-1, po, 504 h, read-out: TGI
Summary of the method: (§1)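 Nude mice bearing s.c. tumours. Cells were first grown s.c. to 700–800 mm³, then 1.5 mm³ fragments were transplanted s.c. into the right flank. Mice were randomised at 100–200 mm³ (n=6 treated, n=12 vehicle) and dosed orally twice daily for 21 days. Caliper measurement twice weekly; TV = length×width²/2. TGI taken on the final day versus vehicle; Student's t test.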

[2] = biological target: Mast/stem cell growth factor receptor Kit (Homo sapiens) (UniProt P10721); test: Inhibition of recombinant c-Kit (unknown origin) using poly (Glu, Tyr) 4:1 as substrate at 1000 nM incubated for 60 mins by ELISA relative to control
Summary of the method: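 Recombinant tyrosine kinases assayed on wells precoated with poly(Glu,Tyr)4:1 (20 µg/mL). ATP 10 µmol/L in HEPES pH 7.4 buffer with MgCl2, MnCl2, Na3VO4 and DTT; compound in 1% DMSO, 1% DMSO as control. Reaction 60 min at 37 °C. Phosphotyrosine detected with PY99 and HRP anti-mouse, o-phenylenediamine, A490. Inhibition % relative to control; two experiments.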

[3] = biological target: T1, Hepatocyte growth factor receptor (Homo sapiens, UniProt P08581); test: Inhibition of c-Met phosphorylation at Tyrosine 1234 in human EBC1 cells at 10 nM after 1 hr by Western blot analysis; format: cell-based
Summary of the method: (§2)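 EBC-1 or MKN45 cells treated with compound 1 h at 37 °C without HGF, then lysed in 1× SDS sample buffer. Lysates run on 10% SDS-PAGE and transferred to nitrocellulose. Probed with antibodies to c-Met, phospho-c-Met, phospho-ERK1/2, phospho-AKT, AKT and GAPDH, then HRP secondary. ECL detection.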

[4] = biological target: T1, Hepatocyte growth factor receptor; test: Inhibition of c-Met in human EBC1 cells assessed as reduction in ERK phosphorylation at Threonine 202 at 10 nM after 1 hr by Western blot analysis; format: cell-based; summary of the method: as §2
[5] = biological target: T1, Hepatocyte growth factor receptor; test: Inhibition of c-Met in HGF stimulated human U87MG cells assessed as reduction in ERK phosphorylation at Threonine 202 at 10 nM after 1 hr by Western blot analysis; format: cell-based; details: U-87MG ATCC
Summary of the method: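 U87MG cells serum-starved 24 h, treated 1 h at 37 °C, then stimulated with HGF 100 ng/mL for 15 min. Lysed in SDS buffer, run on 10% SDS-PAGE and immunoblotted for phospho-ERK1/2 and phospho-AKT; ECL detection.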

[6] = biological target: T1, Hepatocyte growth factor receptor; test: Inhibition of c-Met phosphorylation at Tyrosine 1235 in human EBC1 cells at 10 nM after 1 hr by Western blot analysis; format: cell-based; summary of the method: as §2
[7] = Antiproliferative activity against human Bel7404 cells after 72 hrs by SRB or MTT assay; format: functional, cell-based; details: BEL-7404, 72 h
Summary of the method: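 Cells seeded, exposed next day to a range of concentrations for 72 h. Growth read by sulforhodamine B or MTT. IC50 from four-parameter concentration-response fit. Each concentration tested at least in triplicate, with at least 2 experiments.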

[8] = Antitumor activity against human EBC1 cells xenografted in athymic nude mouse assessed as tumor growth inhibition at 6.25 mg/kg, po bid for 21 days measured twice a week during compound dosing relative to control; format: functional; details: EBC-1, po, 504 h, read-out: TGI; summary of the method: as §1
[9] = Selectivity ratio of IC50 for human Bel7404 cells to IC50 for human MKN45 cells; format: ADME, cell-based
Summary of the method: (§3)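 Both IC50s in each ratio come from one proliferation assay. Cells were seeded and exposed the next day to a range of concentrations for 72 h, then read by SRB or MTT. IC50s were fitted by four-parameter concentration–response, with each concentration at least in triplicate and at least 2 experiments. BaF3/TPR-Met is murine pre-B BaF3 transfected with TPR-MET and puromycin-selected.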

[10] = Selectivity ratio of IC50 for human Bel7404 cells to IC50 for mouse BAF3 cells expressing TPR-MET; format: ADME, cell-based; summary of the method: as §3
[11] = Selectivity ratio of IC50 for human HCT116 cells to IC50 for mouse BAF3 cells expressing TPR-MET; format: ADME, cell-based; summary of the method: as §3
[12] = Selectivity ratio of IC50 for human NCI-H292 cells to IC50 for human EBC1 cells; format: ADME, cell-based; summary of the method: as §3
[13] = Selectivity ratio of IC50 for human Calu3 cells to IC50 for mouse BAF3 cells expressing TPR-MET; format: ADME, cell-based; summary of the method: as §3
[14] = Selectivity ratio of IC50 for human SPCA4 cells to IC50 for human MKN45 cells; format: ADME, cell-based, SPC-A4; details: SPCA4 cells versus MKN45 cells

T1 sequence (P08581 whole entry): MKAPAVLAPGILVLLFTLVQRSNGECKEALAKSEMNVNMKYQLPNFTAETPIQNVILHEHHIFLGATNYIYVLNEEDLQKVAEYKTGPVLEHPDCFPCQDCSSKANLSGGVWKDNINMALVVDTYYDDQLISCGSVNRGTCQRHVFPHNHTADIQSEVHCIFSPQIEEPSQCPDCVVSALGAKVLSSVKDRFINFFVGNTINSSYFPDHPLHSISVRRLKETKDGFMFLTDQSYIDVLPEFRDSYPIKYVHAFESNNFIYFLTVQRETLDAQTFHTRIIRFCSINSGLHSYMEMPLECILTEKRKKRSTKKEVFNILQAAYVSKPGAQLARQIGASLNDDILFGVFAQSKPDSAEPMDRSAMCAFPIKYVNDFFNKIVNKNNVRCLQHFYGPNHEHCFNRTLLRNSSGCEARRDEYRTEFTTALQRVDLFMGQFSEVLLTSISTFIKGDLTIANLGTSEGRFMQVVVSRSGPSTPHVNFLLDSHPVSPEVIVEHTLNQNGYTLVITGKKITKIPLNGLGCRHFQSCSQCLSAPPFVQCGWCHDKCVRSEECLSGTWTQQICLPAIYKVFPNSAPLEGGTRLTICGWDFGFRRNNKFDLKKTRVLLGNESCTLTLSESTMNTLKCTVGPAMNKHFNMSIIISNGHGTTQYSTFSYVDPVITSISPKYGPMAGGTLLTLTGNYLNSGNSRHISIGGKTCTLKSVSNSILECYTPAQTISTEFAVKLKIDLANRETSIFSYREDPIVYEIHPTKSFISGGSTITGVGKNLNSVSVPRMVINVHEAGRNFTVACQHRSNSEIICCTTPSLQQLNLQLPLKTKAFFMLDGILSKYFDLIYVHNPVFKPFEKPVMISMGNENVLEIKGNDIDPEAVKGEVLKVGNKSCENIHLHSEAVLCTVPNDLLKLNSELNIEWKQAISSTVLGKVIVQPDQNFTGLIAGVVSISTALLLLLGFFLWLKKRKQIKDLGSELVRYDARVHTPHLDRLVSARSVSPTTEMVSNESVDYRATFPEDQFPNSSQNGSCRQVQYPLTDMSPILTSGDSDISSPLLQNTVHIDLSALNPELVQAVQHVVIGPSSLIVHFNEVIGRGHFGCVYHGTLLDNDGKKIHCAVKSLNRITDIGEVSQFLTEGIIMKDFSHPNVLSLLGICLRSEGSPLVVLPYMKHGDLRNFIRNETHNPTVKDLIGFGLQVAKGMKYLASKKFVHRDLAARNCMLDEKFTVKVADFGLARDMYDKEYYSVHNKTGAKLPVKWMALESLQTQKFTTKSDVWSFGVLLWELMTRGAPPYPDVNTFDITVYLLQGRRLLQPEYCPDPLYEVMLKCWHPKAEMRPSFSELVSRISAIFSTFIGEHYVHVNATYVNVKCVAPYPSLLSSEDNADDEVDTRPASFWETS
Sequence of Mast/stem cell growth factor receptor Kit (Homo sapiens) (P10721 whole entry): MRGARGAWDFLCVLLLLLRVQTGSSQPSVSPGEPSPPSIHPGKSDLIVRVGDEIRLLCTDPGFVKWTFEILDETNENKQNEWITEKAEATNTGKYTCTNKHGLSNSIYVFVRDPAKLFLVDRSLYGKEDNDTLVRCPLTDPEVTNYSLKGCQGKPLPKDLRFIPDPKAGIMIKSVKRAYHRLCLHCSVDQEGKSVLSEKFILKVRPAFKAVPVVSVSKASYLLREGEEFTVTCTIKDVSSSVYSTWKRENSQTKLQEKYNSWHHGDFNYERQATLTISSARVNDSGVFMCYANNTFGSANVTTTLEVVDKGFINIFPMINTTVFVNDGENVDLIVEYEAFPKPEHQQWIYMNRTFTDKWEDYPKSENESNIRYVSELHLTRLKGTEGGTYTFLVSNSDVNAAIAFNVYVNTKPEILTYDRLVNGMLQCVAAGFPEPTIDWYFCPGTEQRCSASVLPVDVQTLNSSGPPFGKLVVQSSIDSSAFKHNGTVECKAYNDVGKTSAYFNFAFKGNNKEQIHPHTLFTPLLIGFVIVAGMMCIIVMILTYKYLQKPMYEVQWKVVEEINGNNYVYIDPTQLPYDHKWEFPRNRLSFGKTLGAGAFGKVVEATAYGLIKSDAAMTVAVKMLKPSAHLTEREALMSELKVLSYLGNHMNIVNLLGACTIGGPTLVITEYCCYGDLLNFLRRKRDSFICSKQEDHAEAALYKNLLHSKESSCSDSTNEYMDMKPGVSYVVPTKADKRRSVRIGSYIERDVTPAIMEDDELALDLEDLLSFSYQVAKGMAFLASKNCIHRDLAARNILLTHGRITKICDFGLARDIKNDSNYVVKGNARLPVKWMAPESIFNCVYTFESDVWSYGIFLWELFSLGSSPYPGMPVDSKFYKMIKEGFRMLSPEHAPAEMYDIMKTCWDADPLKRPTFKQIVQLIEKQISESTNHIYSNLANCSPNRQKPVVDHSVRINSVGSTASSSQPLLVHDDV

Fc1ccc(-c2cnc3nnc(C(F)(F)c4ccc5ncccc5c4)n3n2)cc1
inhibition in vivo at 25 mg/kg [1]: 97.1% | inhibition [2]: 32.1% | inhibition [3]: Active | inhibition [4]: Active | inhibition [5]: Active | inhibition [6]: Active | IC50 [7]: > 10 µM | inhibition in vivo at 6.25 mg/kg [8]: 56.9% | Ratio IC50 [9]: 10000 | Ratio IC50 [10]: 10000 | Ratio IC50 [11]: 10000 | Ratio IC50 [12]: 10000 | Ratio IC50 [13]: > 10000 | selectivity ratio [14]: > 10000
